≈ marks a conversion by molar mass, not a printed value.
Tests used:
A549 = assay: Cytotoxicity against human A549 cells after 72 hrs by MTT assay; assay type: functional, cell-based; settings: A549, 72 h
[1] = biological target: Epidermal growth factor receptor (Homo sapiens, UniProt P00533); assay: Inhibition of human EGFR using poly[Glu:Tyr] (4:1) as substrate measured after 20 mins in presence of [gamma33P]ATP by filter-binding assay
[2] = Thermodynamic solubility of the compound in 1-octanol solution measured after 24 hrs by UV-HPLC analysis; assay type: physicochemical; settings: read-out: Therm_solubility
[3] = 1-Octanol-buffer partition coefficient, log D of compound at pH 7.4 after 24 hrs by shake-flask method; assay type: physicochemical; settings: for logD at 24 h: 1-octanol/buffer, pH 7.4
Method in brief: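 Shake-flask partition between 1-octanol and pH 7.4 aqueous solution, mixed at 1/2 (v/v) octanol/aqueous; log D taken at pH 7.4.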

[4] = Thermodynamic solubility of the compound in pH 7.4 phosphate buffered saline measured after 24 hrs by UV-HPLC analysis; assay type: physicochemical; settings: read-out: Therm_solubility
[5] = GSH reactivity in pH 7.4 phosphate buffer assessed as half life measured every 15 mins by HPLC analysis; assay type: physicochemical; settings: phosphate buffer with GSH
Method in brief: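 Half-life measured on incubation with glutathione at pH 7.4 and 37 °C, compound to glutathione 1/10.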

[6] = biological target: Voltage-gated inwardly rectifying potassium channel KCNH2 (Homo sapiens, UniProt Q12809); assay: Inhibition of human ERG
Vero = assay: Cytotoxicity against African green monkey Vero cells assessed as reduction in cell viability after 72 hrs by MTT assay; assay type: ADME, cell-based; settings: Chlorocebus sabaeus
[7] = Cytotoxicity against human FHS cells assessed as reduction in cell viability after 72 hrs by MTT assay

Epidermal growth factor receptor, sequence (P00533 whole entry): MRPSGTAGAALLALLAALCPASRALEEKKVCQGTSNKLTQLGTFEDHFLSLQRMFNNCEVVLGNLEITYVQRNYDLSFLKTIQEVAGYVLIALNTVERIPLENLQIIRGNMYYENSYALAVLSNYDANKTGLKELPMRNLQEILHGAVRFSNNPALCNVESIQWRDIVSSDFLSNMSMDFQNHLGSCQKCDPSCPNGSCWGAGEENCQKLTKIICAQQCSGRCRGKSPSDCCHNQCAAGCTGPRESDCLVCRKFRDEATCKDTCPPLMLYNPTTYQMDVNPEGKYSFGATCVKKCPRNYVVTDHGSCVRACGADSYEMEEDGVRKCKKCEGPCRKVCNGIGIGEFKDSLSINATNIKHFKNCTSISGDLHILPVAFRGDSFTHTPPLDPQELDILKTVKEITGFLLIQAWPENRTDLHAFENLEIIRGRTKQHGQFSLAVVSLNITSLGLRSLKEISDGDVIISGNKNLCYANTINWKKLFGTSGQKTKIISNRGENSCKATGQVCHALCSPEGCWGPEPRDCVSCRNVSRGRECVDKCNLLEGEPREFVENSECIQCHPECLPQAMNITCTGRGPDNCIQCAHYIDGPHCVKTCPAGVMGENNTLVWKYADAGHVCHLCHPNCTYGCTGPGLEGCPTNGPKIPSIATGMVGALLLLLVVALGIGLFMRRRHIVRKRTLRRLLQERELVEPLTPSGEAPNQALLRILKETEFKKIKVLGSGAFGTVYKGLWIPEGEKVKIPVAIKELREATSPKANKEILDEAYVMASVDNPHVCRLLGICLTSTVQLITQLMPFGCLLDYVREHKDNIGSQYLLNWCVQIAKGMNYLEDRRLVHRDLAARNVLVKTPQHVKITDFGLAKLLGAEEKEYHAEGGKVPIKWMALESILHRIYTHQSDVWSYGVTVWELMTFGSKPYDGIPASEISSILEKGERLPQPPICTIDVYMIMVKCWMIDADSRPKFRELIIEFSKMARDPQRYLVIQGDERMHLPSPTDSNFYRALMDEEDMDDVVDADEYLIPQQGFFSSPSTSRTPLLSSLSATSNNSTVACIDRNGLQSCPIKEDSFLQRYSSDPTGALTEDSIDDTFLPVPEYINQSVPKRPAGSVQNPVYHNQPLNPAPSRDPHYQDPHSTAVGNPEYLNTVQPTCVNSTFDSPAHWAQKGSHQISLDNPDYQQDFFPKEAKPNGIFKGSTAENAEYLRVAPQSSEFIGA
Voltage-gated inwardly rectifying potassium channel KCNH2, sequence (Q12809 whole entry): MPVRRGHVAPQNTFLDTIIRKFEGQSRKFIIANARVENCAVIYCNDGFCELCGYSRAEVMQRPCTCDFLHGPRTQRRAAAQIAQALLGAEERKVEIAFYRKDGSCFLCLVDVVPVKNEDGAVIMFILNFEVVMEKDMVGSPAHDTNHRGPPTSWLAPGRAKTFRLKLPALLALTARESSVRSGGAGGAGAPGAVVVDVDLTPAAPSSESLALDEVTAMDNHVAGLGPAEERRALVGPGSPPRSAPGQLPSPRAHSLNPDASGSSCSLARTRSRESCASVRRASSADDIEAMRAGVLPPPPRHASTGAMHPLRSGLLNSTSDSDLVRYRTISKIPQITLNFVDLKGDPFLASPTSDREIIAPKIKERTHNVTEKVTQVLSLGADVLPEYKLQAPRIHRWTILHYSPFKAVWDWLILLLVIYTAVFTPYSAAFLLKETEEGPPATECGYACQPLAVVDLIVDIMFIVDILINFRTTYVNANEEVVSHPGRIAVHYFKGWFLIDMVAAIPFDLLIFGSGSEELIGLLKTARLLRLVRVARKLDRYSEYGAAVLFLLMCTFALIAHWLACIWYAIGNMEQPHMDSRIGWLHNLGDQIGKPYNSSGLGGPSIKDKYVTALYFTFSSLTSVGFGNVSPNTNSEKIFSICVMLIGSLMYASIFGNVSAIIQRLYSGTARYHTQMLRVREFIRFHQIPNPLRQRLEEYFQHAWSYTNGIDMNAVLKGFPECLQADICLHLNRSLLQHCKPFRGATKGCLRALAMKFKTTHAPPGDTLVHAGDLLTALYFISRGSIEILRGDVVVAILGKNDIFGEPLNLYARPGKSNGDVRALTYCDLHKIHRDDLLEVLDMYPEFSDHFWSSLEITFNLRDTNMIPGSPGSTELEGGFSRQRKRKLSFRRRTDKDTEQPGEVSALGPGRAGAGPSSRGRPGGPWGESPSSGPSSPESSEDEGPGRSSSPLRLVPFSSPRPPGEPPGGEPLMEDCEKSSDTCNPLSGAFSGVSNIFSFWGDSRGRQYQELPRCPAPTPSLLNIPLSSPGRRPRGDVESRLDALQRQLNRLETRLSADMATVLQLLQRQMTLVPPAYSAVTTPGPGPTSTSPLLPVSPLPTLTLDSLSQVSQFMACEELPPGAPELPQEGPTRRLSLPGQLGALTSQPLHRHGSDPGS

Row | Structure (SMILES) | IC50 [1] [nM] | solubility thermodynamic at 24 h [2] [mM] | solubility thermodynamic at 24 h [4] [µM] | IC50 (A549) [µM] | other results
1 | COc1cc2ncnc(Nc3cccc(Cl)c3F)c2cc1OCCCN1CCOCC1 | – | – | – | 7.51 | –
2 | C=CC(=O)N(c1cccc(Cl)c1F)c1ncnc2cc(OC)c(OCCCN3CCOCC3)cc12 | 52.6 | 5.6 (≈ 2810 µg/mL) | 1200 (≈ 601 µg/mL) | 0.45 | logD at 24 h [3]: 2.64; half-life [5]: 49 min
3 | C=CC(=O)N(c1ccc(F)c(C)c1)c1ncnc2cc(OC)c(OCCCN3CCOCC3)cc12 | 499 | – | – | – | –
4 | C=CC(=O)N(c1ccc(F)c(Cl)c1)c1ncnc2cc(OC)c(OCCCN3CCOCC3)cc12 | 65.2 | 4.54 to 4.94 (≈ 2270 to 2470 µg/mL) | 1650 (≈ 827 µg/mL) | 0.15 | IC50 [6]: > 10 µM; inhibition (INH) ([6]; human): 20%; logD at 24 h [3]: 2.01; IC50 (Vero): > 10 µM; IC50 [7]: > 10 µM; half-life [5]: 85.1 min
5 | C=CC(=O)N(c1cccc(Cl)c1F)c1ncnc2cc(OC)c(OC(=O)N3CCN(C)C[C@H]3C)cc12 | – | 5.02 (≈ 2580 µg/mL) | 30 (≈ 15.4 µg/mL) | 6.1 | logD at 24 h [3]: 2.46; half-life [5]: 27.5 min
6 | C=CC(=O)N(c1ccc(Cl)cc1F)c1ncnc2cc(OC)c(OCCCN3CCOCC3)cc12 | 234 | – | – | – | –
7 | C=CC(=O)N(c1ccc(F)c(C(F)(F)F)c1)c1ncnc2cc(OC)c(OCCCN3CCOCC3)cc12 | > 1000 | – | – | – | –
8 | C=CC(=O)N(c1ccc(F)cc1F)c1ncnc2cc(OC)c(OCCCN3CCOCC3)cc12 | 302 | – | – | – | –
9 | C=CC(=O)N(c1ccc(OC)cc1F)c1ncnc2cc(OC)c(OCCCN3CCOCC3)cc12 | > 1000 | – | – | – | –

Continued, in another order:

Row | IC50 [1] [nM] | solubility thermodynamic at 24 h [2] [mM] | solubility thermodynamic at 24 h [4] [µM] | Structure (SMILES) | IC50 (A549) [µM] | other results
10 | 500 | – | – | C=CC(=O)N(c1cc(F)c(F)cc1F)c1ncnc2cc(OC)c(OCCCN3CCOCC3)cc12 | – | –
11 | 844 | – | – | C=CC(=O)N(c1cccc(C(F)(F)F)c1)c1ncnc2cc(OC)c(OCCCN3CCOCC3)cc12 | – | –
12 | 1 | 4.57 (≈ 2120 µg/mL) | – | COc1cc2ncnc(Nc3ccc(Cl)c(Cl)c3)c2cc1OCCCN1CCOCC1 | 24.7 | –
13 | 31.7 | 4.47 (≈ 2310 µg/mL) | 630 (≈ 326 µg/mL) | C=CC(=O)N(c1ccc(Cl)c(Cl)c1)c1ncnc2cc(OC)c(OCCCN3CCOCC3)cc12 | 5.72 | logD at 24 h [3]: 3.57; half-life [5]: 17 min
14 | 133 | – | – | C=CC(=O)N(c1cc(Cl)ccc1F)c1ncnc2cc(OC)c(OCCCN3CCOCC3)cc12 | – | –
15 | 368 | – | – | C=CC(=O)N(c1ccc(F)c(F)c1)c1ncnc2cc(OC)c(OCCCN3CCOCC3)cc12 | – | –
16 | – | 4.54 (≈ 2090 µg/mL) | 20 (≈ 9.2 µg/mL) | COc1cc2ncnc(Nc3cccc(Cl)c3F)c2cc1OC(=O)N1CCN(C)C[C@H]1C [AZD-3759] | 28.7 | logD at 24 h [3]: 2.84
17 | – | 1.4 (≈ 626 µg/mL) | < 10 | COc1cc2ncnc(Nc3ccc(F)c(Cl)c3)c2cc1OCCCN1CCOCC1 [GEFITINIB] | – | logD ([3]; octanol/water, pH 7.4, 24 h): 2.41
